Test results published in ChEMBL document CHEMBL2384906, “Biological activity, design, synthesis and structure activity relationship of some novel derivatives of curcumin containing sulfonamides” (Eur J Med Chem, 2013).
In brackets after ≈: the same amount, converted by molar mass. Activity calls are given as the source filed them. The rule behind the calls is not given here.

Experiments:
[1] = tested on: Salmonella typhi; experiment: Antimicrobial activity against Salmonella typhi ATCC 23564 assessed as diameter of inhibition zone at 20 uM after 24 hrs by Kirby -Baur disc diffusion method; assay type: functional; conditions: Salmonella enterica subsp. enterica serovar Typhi
[2] = tested on: Pseudomonas aeruginosa; experiment: Antimicrobial activity against Pseudomonas aeruginosa ATCC 15499 assessed as diameter of inhibition zone at 20 uM after 24 hrs by Kirby -Baur disc diffusion method; assay type: functional
Outline: (§1)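 Kirby-Bauer disc diffusion was used. Acetone stocks (160 µM) were serially doubled down to 80, 40 and 20 µM. 4 µL of each went onto 5 mm sterile paper discs, which were dried 30 min at 50 °C. Inoculum was 1.5 × 10⁸ CFU/mL diluted to 3 × 10² CFU/mL, and 50 µL was spread on Mueller-Hinton agar. After 24 h at 37 °C the inhibition-zone diameter was measured. Ciprofloxacin served as positive control.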

[3] = tested on: Pseudomonas aeruginosa; experiment: Antimicrobial activity against Pseudomonas aeruginosa ATCC 15499 after 24 hrs by broth micro serial dilution method; assay type: functional; conditions: ATCC 15499, 24 h
Outline: (§2)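 This was broth microdilution in autoclaved Mueller-Hinton broth. 150 µL of compound per well was serially diluted […], and 50 µL of test organism was added. Plates were incubated 24 h at 37 °C and optical density was read.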

[4] = tested on: HCT-116; experiment: Cytotoxicity against human HCT116 cells after 24 hrs by MTT assay; assay type: functional, cell-based
Outline: (§3)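 The MTT assay seeded 5 × 10⁴ cells per well and grew them 24 h in RPMI 1640 with compound at 2.5–200 µM. Medium without cells was the blank and adriamycin the positive control. MTT was added for 4 h at 37 °C, formazan was solubilised, and absorbance was read at 570 nm. IC50 is the concentration that cuts viability 50% against untreated cells.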

[5] = tested on: Aspergillus flavus; experiment: Antifungal activity against Aspergillus flavus MTCC 1021 assessed as zone of inhibition at 80 uM after 48 hrs by disc diffusion method; assay type: functional
Outline: (§4)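 Spores from 4-day potato dextrose agar cultures, suspended in sterile water at 1.5 × 10⁵ CFU/mL. 0.2 mL was spread on potato dextrose agar. 5 mm filter-paper discs soaked with test compound were laid on the lawn. Incubation was 48 h at 28 °C, then the inhibition zone was measured in mm. Fluconazole was the positive control and acetone the negative control.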

[6] = tested on: Trichoderma viride; experiment: Antifungal activity against Trichoderma viride MTCC 1107 after 48 hrs; assay type: functional; conditions: MTCC 1107, 48 h
[7] = tested on: Escherichia coli; experiment: Antimicrobial activity against Escherichia coli ATCC 35218 assessed as diameter of inhibition zone at 20 uM after 24 hrs by Kirby -Baur disc diffusion method; assay type: functional; outline: as §1
[8] = tested on: Salmonella typhi; experiment: Antimicrobial activity against Salmonella typhi ATCC 23564 assessed as diameter of inhibition zone at 80 uM after 24 hrs by Kirby -Baur disc diffusion method; assay type: functional, Salmonella enterica subsp. enterica serovar Typhi; conditions: Salmonella enterica, ATCC 23564, 24 h; read-out: DIZ
[9] = tested on: Escherichia coli; experiment: Antimicrobial activity against Escherichia coli ATCC 35218 assessed as diameter of inhibition zone at 40 uM after 24 hrs by Kirby -Baur disc diffusion method; assay type: functional; outline: as §1
[10] = tested on: Curvularia lunata; experiment: Antifungal activity against Curvularia lunata MTCC 581 assessed as zone of inhibition at 80 uM after 48 hrs by disc diffusion method; assay type: functional; conditions: MTCC 581, 48 h, read-out: IZ; outline: as §4
[11] = tested on: HepG2; experiment: Cytotoxicity against human HepG2 cells after 24 hrs by MTT assay; assay type: functional, cell-based; outline: as §3
[12] = tested on: Pseudomonas aeruginosa; experiment: Antimicrobial activity against Pseudomonas aeruginosa ATCC 15499 assessed as diameter of inhibition zone at 80 uM after 24 hrs by Kirby -Baur disc diffusion method; assay type: functional; conditions: ATCC 15499, 24 h, read-out: DIZ; outline: as §1
[13] = tested on: Curvularia lunata; experiment: Antifungal activity against Curvularia lunata MTCC 581 assessed as zone of inhibition at 20 uM after 48 hrs by disc diffusion method; assay type: functional; outline: as §4
[14] = tested on: Trichoderma viride; experiment: Antifungal activity against Trichoderma viride MTCC 1107 assessed as zone of inhibition at 20 uM after 48 hrs by disc diffusion method; assay type: functional; outline: as §4
[15] = tested on: Staphylococcus aureus; experiment: Antimicrobial activity against Staphylococcus aureus ATCC 11632 assessed as diameter of inhibition zone at 40 uM after 24 hrs by Kirby -Baur disc diffusion method; assay type: functional; outline: as §1
[16] = tested on: Pseudomonas aeruginosa; experiment: Antimicrobial activity against Pseudomonas aeruginosa ATCC 15499 assessed as diameter of inhibition zone at 40 uM after 24 hrs by Kirby -Baur disc diffusion method; assay type: functional; conditions: ATCC 15499, 24 h, read-out: DIZ; outline: as §1
[17] = tested on: Staphylococcus aureus; experiment: Antimicrobial activity against Staphylococcus aureus ATCC 11632 assessed as diameter of inhibition zone at 80 uM after 24 hrs by Kirby -Baur disc diffusion method; assay type: functional; conditions: ATCC 11632, 24 h, read-out: DIZ; outline: as §1
[18] = tested on: Bacillus cereus; experiment: Antimicrobial activity against Bacillus cereus MTCC 7350 assessed as diameter of inhibition zone at 80 uM after 24 hrs by Kirby -Baur disc diffusion method; assay type: functional; outline: as §1
[19] = tested on: Trichoderma viride; experiment: Antifungal activity against Trichoderma viride MTCC 1107 assessed as zone of inhibition at 40 uM after 48 hrs by disc diffusion method; assay type: functional; conditions: MTCC 1107, 48 h, read-out: IZ; outline: as §4
[20] = tested on: Curvularia lunata; experiment: Antifungal activity against Curvularia lunata MTCC 581 after 48 hrs; assay type: functional; conditions: MTCC 581, 48 h
[21] = tested on: Trichoderma viride; experiment: Antifungal activity against Trichoderma viride MTCC 1107 assessed as zone of inhibition at 80 uM after 48 hrs by disc diffusion method; assay type: functional; conditions: MTCC 1107, 48 h, read-out: IZ; outline: as §4
[22] = tested on: Aspergillus flavus; experiment: Antifungal activity against Aspergillus flavus MTCC 1021 after 48 hrs; assay type: functional; conditions: MTCC 1021, 48 h
[23] = tested on: QG-56; experiment: Cytotoxicity against human QG56 cells after 24 hrs by MTT assay; assay type: functional, cell-based; outline: as §3
[24] = tested on: Mus musculus; experiment: Antiinflammatory activity in mouse assessed as inhibition of carrageenan-induced increase in paw volume at 200 mg/kg administered 1 hr prior to carrageenan challenge measured after 3 hrs relative to control; assay type: functional
Outline: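 Mice were fasted 2 h and placed in groups of five. Controls received saline i.p. Phenylbutazone was given at 100 mg/kg i.p., curcumin at 200 mg/kg i.p., and derivatives at 200 mg/kg. After 1 h, 0.1 mL of 1% carrageenan in saline was injected subplantar into the right hind paw. Paw volume was followed by plethysmometer for 3 h, and % inhibition was calculated as (Vc − Vt)/Vc × 100.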

[25] = tested on: Bacillus cereus; experiment: Antimicrobial activity against Bacillus cereus MTCC 7350 after 24 hrs by broth micro serial dilution method; assay type: functional; outline: as §2
[26] = tested on: Staphylococcus aureus; experiment: Antimicrobial activity against Staphylococcus aureus ATCC 11632 assessed as diameter of inhibition zone at 20 uM after 24 hrs by Kirby -Baur disc diffusion method; assay type: functional; outline: as §1
[27] = tested on: Aspergillus niger; experiment: Antifungal activity against Aspergillus niger MTCC 1108 assessed as zone of inhibition at 80 uM after 48 hrs by disc diffusion method; assay type: functional; outline: as §4
[28] = tested on: Escherichia coli; experiment: Antimicrobial activity against Escherichia coli ATCC 35218 after 24 hrs by broth micro serial dilution method; assay type: functional; conditions: ATCC 35218, 24 h; outline: as §2
[29] = tested on: Salmonella typhi; experiment: Antimicrobial activity against Salmonella typhi ATCC 23564 assessed as diameter of inhibition zone at 40 uM after 24 hrs by Kirby -Baur disc diffusion method; assay type: functional, Salmonella enterica subsp. enterica serovar Typhi; conditions: Salmonella enterica, ATCC 23564, 24 h; read-out: DIZ
[30] = tested on: Salmonella typhi; experiment: Antimicrobial activity against Salmonella typhi ATCC 23564 after 24 hrs by broth micro serial dilution method; assay type: functional, Salmonella enterica subsp. enterica serovar Typhi; conditions: Salmonella enterica, ATCC 23564, 24 h
[31] = tested on: Curvularia lunata; experiment: Antifungal activity against Curvularia lunata MTCC 581 assessed as zone of inhibition at 40 uM after 48 hrs by disc diffusion method; assay type: functional; conditions: MTCC 581, 48 h, read-out: IZ; outline: as §4
[32] = tested on: Staphylococcus aureus; experiment: Antimicrobial activity against Staphylococcus aureus ATCC 11632 after 24 hrs by broth micro serial dilution method; assay type: functional; conditions: ATCC 11632, 24 h; outline: as §2
[33] = tested on: HeLa; experiment: Cytotoxicity against human HeLa cells after 24 hrs by MTT assay; assay type: functional, cell-based; outline: as §3
[34] = tested on: Escherichia coli; experiment: Antimicrobial activity against Escherichia coli ATCC 35218 assessed as diameter of inhibition zone at 80 uM after 24 hrs by Kirby -Baur disc diffusion method; assay type: functional; conditions: ATCC 35218, 24 h, read-out: DIZ; outline: as §1
[35] = tested on: Aspergillus niger; experiment: Antifungal activity against Aspergillus niger MTCC 1108 after 48 hrs; assay type: functional; conditions: MTCC 1108, 48 h

**Q.** For `COc1ccc(NS(=O)(=O)c2ccc(/N=N/c3c(/C=C/c4ccc(O)c(OC)c4)noc3/C=C/c3ccc(O)c(OC)c3)cc2)nn1`, which “diameter of the inhibition zone (DIZ)” value [1] is on record?
**A.** inactive

**Q.** And the “diameter of the inhibition zone (DIZ)” value [2]?
**A.** inactive

**Q.** What about the MIC [3] of the same compound?
**A.** 80 µM (≈ 52.5 µg/mL)

**Q.** And the IC50 [4]?
**A.** Not Active

**Q.** What about the “inhibition zone (IZ)” value [5] of the same compound?
**A.** inactive

**Q.** What about the MIC [6] of the same compound?
**A.** > 80 µM

**Q.** And the “diameter of the inhibition zone (DIZ)” value [7]?
**A.** inactive

**Q.** What about the zone of inhibition at 80 µM [8] of the same compound?
**A.** 14 mm

**Q.** And the “diameter of the inhibition zone (DIZ)” value [9]?
**A.** inactive

**Q.** And the zone of inhibition at 80 µM [10]?
**A.** 11 mm

**Q.** What about the IC50 [11] of the same compound?
**A.** Not Active

**Q.** What about the zone of inhibition at 80 µM [12] of the same compound?
**A.** 13 mm

**Q.** What about the “inhibition zone (IZ)” value [13] of the same compound?
**A.** inactive

**Q.** And the “inhibition zone (IZ)” value [14]?
**A.** inactive

**Q.** What about the “diameter of the inhibition zone (DIZ)” value [15] of the same compound?
**A.** inactive

**Q.** And the zone of inhibition at 40 µM [16]?
**A.** 9 mm

**Q.** What about the zone of inhibition at 80 µM [17] of the same compound?
**A.** 10 mm

**Q.** And the “diameter of the inhibition zone (DIZ)” value [18]?
**A.** inactive

**Q.** And the zone of inhibition at 40 µM [19]?
**A.** 9 mm

**Q.** And the MIC [20]?
**A.** > 80 µM

**Q.** And the zone of inhibition at 80 µM [21]?
**A.** 11 mm

**Q.** And the MIC [22]?
**A.** > 80 µM

**Q.** And the IC50 [23]?
**A.** Not Active

**Q.** What about the inhibition in vivo at 200 mg/kg [24] of the same compound?
**A.** 48.3%

**Q.** What about the MIC [25] of the same compound?
**A.** inactive

**Q.** What about the “diameter of the inhibition zone (DIZ)” value [26] of the same compound?
**A.** inactive

**Q.** What about the “inhibition zone (IZ)” value [27] of the same compound?
**A.** inactive

**Q.** What about the MIC [28] of the same compound?
**A.** > 80 µM

**Q.** What about the zone of inhibition at 40 µM [29] of the same compound?
**A.** 9 mm

**Q.** What about the MIC [30] of the same compound?
**A.** 80 µM (≈ 52.5 µg/mL)

**Q.** And the zone of inhibition at 40 µM [31]?
**A.** 9 mm

**Q.** What about the MIC [32] of the same compound?
**A.** > 80 µM

**Q.** And the IC50 [33]?
**A.** Not Active

**Q.** What about the zone of inhibition at 80 µM [34] of the same compound?
**A.** 11 mm

**Q.** What about the MIC [35] of the same compound?
**A.** > 80 µM
